From paper PMC8419023 (Structure (London, England : 1993), 2021)
Blank lines part the entries; values can stand above or below the substance they belong to. No end group written: not given here.

Experiments:
cyclin A = assay: GST pull down, cyclin A in isolation; type: binding, human; settings: HEPES pH 7.5; 1 h, 4°C; SDS-PAGE; two experiments; Figure 1C
Method in brief: (§1)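 Bacterially expressed proteins: CDK2 (1–298) as a GST fusion, cyclin A (1–432 or 173–432) as a 6XHis fusion. […] Incubated 1 h at 4 °C with mild agitation, washed three times in binding buffer, and bound material analysed by SDS-PAGE; repeated 2–3 times.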

CDK2 = assay: GST pull down, CDK2 in isolation; type: binding, human; settings: HEPES pH 7.5; 1 h, 4°C; SDS-PAGE; two experiments; Figure 1C
CDK2-cyclin A [1] = target: CDK2-cyclin A (Homo sapiens, UniProt P20248+P24941); assay: GST pull down, CDK2-cyclin A; type: binding; settings: 1 h, 4°C, SDS-PAGE, two experiments; for binding of GST-tagged Skp2 N-terminal fragments to CDK2-cyclin A^1−432: GST pull-down, Figure 4B; for binding of N-terminal deletions to GST:CDK2-cyclin A: GST CDK2-cyclin A^173−432 with Skp1-Skp2 deletions, Figure 1D
Method in brief: as §1

CDK2-cyclin A^173−432 = assay: Protein kinase assay, Bora^1−224 phosphorylation by CDK2-cyclin A; type: biochemical, human; settings: 3 nM CDK2-cyclin A, 30°C, 30 min, Figure 7A
[2] = target: CDK2-cyclin A (Surface 2, hydrophobic patch); assay: Fluorescence polarization displacement of FITC-p27^27−36 from CDK2-cyclin A; type: binding, human; settings: 25 nM FITC-p27^27−36, CDK2-cyclin A 6.25 μM, HEPES pH 7.5, 30 min, N=4
CDK2-cyclin A [3] = settings: ref Ji et al., 2006; cited from earlier work

Substance: GST-Skp2^1−424: GST-tagged full-length Skp2
- pull down of cyclin A in isolation (cyclin A): could also pull down cyclin A in isolation
- pull down of CDK2 in isolation (CDK2): not CDK2 in isolation

Substance: Skp2^1−424: full-length Skp2 in complex with Skp1
- concentration for complete inhibition of Bora phosphorylation (CDK2-cyclin A^173−432; 10 μM Bora^1–224, 0.75 mM ATP [γ−^32P], pH 7.5, phosphoimager): 10 µM
- inhibition of phosphorylation of RxL containing substrate (in words) (CDK2-cyclin A^173−432; Bora^1–224): completely inhibit Bora phosphorylation in vitro in a manner dependent on its N-terminus
- IC50 ([2]; Figure 3E): 5.3 µM
- IC50 ([2]; Figure 4F): 5.8 µM

Substance: Skp2^Δ1−28: Skp2 with residues 1 to 28 deleted
- binding of N-terminal deletions to GST:CDK2-cyclin A (CDK2-cyclin A [1]): caused a decrease in CDK2-cyclin A binding

Substance: p21: CDK inhibitor p21
- competition with the N-terminus of Skp2 (CDK2-cyclin A [3]): compete with the N-terminus of Skp2 for binding to CDK2-cyclin A

Second part, the substance after the results:

- binding of GST-tagged Skp2 N-terminal fragments to CDK2-cyclin A^1−432 (CDK2-cyclin A [1]): A major loss of binding to CDK2-cyclin A
Substance: Skp2^1−29: GST-tagged Skp2 fragment 1–29 (MHRKHLQEIPDLSSNVATSFTWGWDSSKT; also: GST-tagged (end not given here))

- binding of GST-tagged Skp2 N-terminal fragments to CDK2-cyclin A^1−432 (CDK2-cyclin A [1]): did not affect binding to CDK2-cyclin A
Substance: Skp2^17−43: GST-tagged Skp2 fragment 17–43 (ATSFTWGWDSSKTSELLSGMGVSALEK; also: GST-tagged (end not given here))

- binding of GST-tagged Skp2 N-terminal fragments to CDK2-cyclin A^1−432 (CDK2-cyclin A [1]): did abolish binding
Substance: Skp2^28−43: GST-tagged Skp2 fragment 28–43 (KTSELLSGMGVSALEK; also: GST-tagged (end not given here))

- binding of N-terminal deletions to GST:CDK2-cyclin A (CDK2-cyclin A [1]): had no effect on CDK2-cyclin A binding
Substance: Skp2^Δ1−16: Skp2 with residues 1 to 16 deleted
